{
  "source": "ChEMBL document CHEMBL3576792",
  "about": "“Enhancement of antibiotic activity against multidrug-resistant bacteria by the efflux pump inhibitor 3,4-dibromopyrrole-2,5-dione isolated from a Pseudoalteromonas sp” (J Nat Prod, 2015)",
  "key": {"[1]": {"system": "Escherichia coli", "test": "Potentiation of erythromycin-induced antibacterial activity Escherichia coli transformed with plasmid carrying MG1655 deltaBC/pABM by p-iodonitrotetrazolium chloride colorimetric assay", "type": "functional"}, "[2]": {"system": "Escherichia coli", "test": "Potentiation of ciprofloxacin-induced antibacterial activity Escherichia coli AG102 overexpressing AcrAB-TolC by p-iodonitrotetrazolium chloride colorimetric assay", "type": "functional"}, "[3]": {"system": "Escherichia coli", "test": "Antibacterial activity against Escherichia coli transformed with plasmid carrying MG1655 deltaBC/pXYM by p-iodonitrotetrazolium chloride colorimetric assay", "type": "functional", "method_in_brief": "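Two-fold broth microdilution in Mueller-Hinton broth, read by p-iodonitrotetrazolium chloride colorimetric assay. MIC is the lowest concentration giving no visible growth. MG1655 ΔacrB ΔtolC strains carrying pABM or pXYM were always cultured with 100 μg/mL ampicillin and 1 mM IPTG. Medium, inoculum and 1% DMSO (final) served as negative control.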"}, "[4]": {"system": "Escherichia coli", "test": "Potentiation of chloramphenicol-induced antibacterial activity Escherichia coli transformed with plasmid carrying MG1655 deltaBC/pXYM by p-iodonitrotetrazolium chloride colorimetric assay", "type": "functional"}, "[5]": {"system": "Escherichia coli", "test": "Potentiation of chloramphenicol-induced antibacterial activity Escherichia coli AG102 overexpressing AcrAB-TolC by p-iodonitrotetrazolium chloride colorimetric assay", "type": "functional"}, "[6]": {"system": "Escherichia coli", "test": "Effect on intracellular H33342 accumulation in Escherichia coli AG100A delta acrAB mutant at 0.25 ug/ml after 60 mins by accumulation assay", "type": "functional", "method_in_brief": "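Cells grown in Luria broth at 37 °C, 200 rpm to OD600 1.0, washed twice in PBS and diluted in glucose-free PBS to OD600 0.3. Cells were given 2.5 μM H33342 with 22 mM glucose at 37 °C for ~30 min until stable, then compound added (0.06–64 μg/mL). Fluorescence (Ex 350/Em 460 nm) was read for 60 min, background subtracted, and the final 4 min averaged (n = 8).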"}, "[7]": {"system": "Escherichia coli", "test": "Potentiation of kanamycin-induced antibacterial activity Escherichia coli transformed with plasmid carrying MG1655 deltaBC/pABM assessed as kanamycin MIC by p-iodonitrotetrazolium chloride colorimetric assay", "type": "functional", "method_in_brief": "(§1)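 Checkerboard microdilution in Mueller-Hinton broth: two-fold dilutions of antibiotic crossed with dilutions of test compound above, at and below their MICs. Growth was read by INT colorimetric assay, with MIC as the lowest concentration showing no visible growth. FICs and FIC index were derived from these MICs. ΔBC/pABM and ΔBC/pXYM strains were grown with 100 μg/mL ampicillin and 1 mM IPTG.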"}, "[8]": {"system": "Escherichia coli", "test": "Potentiation of levofloxacin-induced antibacterial activity Escherichia coli transformed with plasmid carrying MG1655 deltaBC/pABM MIC by p-iodonitrotetrazolium chloride colorimetric assay", "type": "functional"}, "[9]": {"system": "Escherichia coli", "test": "Potentiation of kanamycin-induced antibacterial activity Escherichia coli AG102 overexpressing AcrAB-TolC assessed as kanamycin MIC by p-iodonitrotetrazolium chloride colorimetric assay", "type": "functional", "method_in_brief": "as §1"}, "[10]": {"system": "Escherichia coli", "test": "Potentiation of ciprofloxacin-induced antibacterial activity Escherichia coli transformed with plasmid carrying MG1655 deltaBC/pXYM by p-iodonitrotetrazolium chloride colorimetric assay", "type": "functional"}, "[11]": {"system": "Escherichia coli", "test": "Potentiation of kanamycin-induced antibacterial activity Escherichia coli transformed with plasmid carrying MG1655 deltaBC/pABM by p-iodonitrotetrazolium chloride colorimetric assay", "type": "functional"}, "[12]": {"system": "Escherichia coli", "test": "Inhibition of AcrAB-TolC pump in Escherichia coli AG100 assessed as increase in intracellular H33342 fluorescence at >= 1 ug/ml after 60 mins by efflux inhibition assay", "type": "cell-based", "method_in_brief": "(§2)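 AG100 (wild-type K-12) or AG100A (ΔacrAB) cells were grown in Luria broth at 37 °C and 200 rpm to OD600 1.0, PBS-washed and diluted to OD600 0.3. Cells took up 2.5 μM Hoechst 33342 with 22 mM glucose at 37 °C for about 30 min, then compound (0.06–64 μg/mL) or PAβN (15.6 μg/mL) was added. Fluorescence (Ex 350/Em 460 nm) was followed for 60 min and corrected for background. The last four time points were compared to dye-only control by ANOVA with Dunnett's test, run in duplicate.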"}, "[13]": {"system": "Escherichia coli K-12", "test": "Inhibition of AcrAB-TolC pump in Escherichia coli K-12 AG100 assessed as increase in H33342 accumulation at 64 ug/ml after 60 mins by accumulation assay"}, "[14]": {"system": "Escherichia coli", "test": "Potentiation of kanamycin-induced antibacterial activity Escherichia coli transformed with plasmid carrying MG1655 deltaBC/pXYM assessed as kanamycin MIC by p-iodonitrotetrazolium chloride colorimetric assay", "type": "functional", "method_in_brief": "as §1"}, "[15]": {"system": "Escherichia coli", "test": "Potentiation of tetracycline-induced antibacterial activity Escherichia coli transformed with plasmid carrying MG1655 deltaBC/pXYM by p-iodonitrotetrazolium chloride colorimetric assay", "type": "functional"}, "[16]": {"system": "Escherichia coli", "test": "Potentiation of erythromycin-induced antibacterial activity Escherichia coli AG102 overexpressing AcrAB-TolC assessed as erythromycin MIC by p-iodonitrotetrazolium chloride colorimetric assay", "type": "functional", "method_in_brief": "as §1"}, "[17]": {"system": "Escherichia coli", "test": "Potentiation of tetracycline-induced antibacterial activity Escherichia coli AG102 overexpressing AcrAB-TolC assessed as tetracycline MIC by p-iodonitrotetrazolium chloride colorimetric assay", "type": "functional", "method_in_brief": "as §1"}, "[18]": {"system": "Escherichia coli", "test": "Potentiation of chloramphenicol-induced antibacterial activity Escherichia coli transformed with plasmid carrying MG1655 deltaBC/pABM assessed as chloramphenicol MIC by p-iodonitrotetrazolium chloride colorimetric assay", "type": "functional", "method_in_brief": "as §1"}, "[19]": {"system": "Escherichia coli", "test": "Potentiation of tetracycline-induced antibacterial activity Escherichia coli AG102 overexpressing AcrAB-TolC by p-iodonitrotetrazolium chloride colorimetric assay", "type": "functional"}, "[20]": {"system": "Escherichia coli", "test": "Potentiation of piperacillin-induced antibacterial activity Escherichia coli transformed with plasmid carrying MG1655 deltaBC/pXYM assessed as piperacillin MIC by p-iodonitrotetrazolium chloride colorimetric assay", "type": "functional", "method_in_brief": "as §1"}, "[21]": {"system": "Escherichia coli", "test": "Potentiation of tetracycline-induced antibacterial activity Escherichia coli transformed with plasmid carrying MG1655 deltaBC/pXYM assessed as tetracycline MIC by p-iodonitrotetrazolium chloride colorimetric assay", "type": "functional", "method_in_brief": "as §1"}, "[22]": {"system": "Escherichia coli", "test": "Potentiation of piperacillin-induced antibacterial activity Escherichia coli transformed with plasmid carrying MG1655 deltaBC/pABM by p-iodonitrotetrazolium chloride colorimetric assay", "type": "functional, organism-based", "method_in_brief": "as §1"}, "[23]": {"system": "Escherichia coli", "test": "Potentiation of levofloxacin-induced antibacterial activity Escherichia coli AG102 overexpressing AcrAB-TolC assessed as levofloxacin MIC by p-iodonitrotetrazolium chloride colorimetric assay", "type": "functional", "method_in_brief": "as §1"}, "[24]": {"system": "Escherichia coli K-12", "test": "Inhibition of AcrAB-TolC pump in Escherichia coli K-12 AG100 assessed as […] at 16 ug/ml after 60 mins by accumulation assay", "method_in_brief": "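AG100 (wild-type K-12) or AG100A (ΔacrAB) grown in Luria broth at 37 °C and 200 rpm to OD600 1.0, PBS-washed, diluted to OD600 0.3. Cells given 2.5 μM H33342 with 22 mM glucose at 37 °C for ~30 min until stable, then compound (0.06–64 μg/mL) added. Fluorescence (Ex 350/Em 460) read for 60 min, background subtracted. Final 4 time points averaged; one-way ANOVA/Dunnett vs Hoechst-only; n = 8.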"}, "[25]": {"system": "Escherichia coli K-12", "test": "Inhibition of AcrAB-TolC pump in Escherichia coli K-12 AG100 assessed as increase in intracellular H33342 fluorescence at 16 ug/ml after 60 mins by efflux inhibition assay", "type": "cell-based", "method_in_brief": "as §2"}},
  "note": "Calls of active or inactive are those of the source. The rule behind the calls is not given here.",
  "data": [
    {"compound": "O=C1NC(=O)C(Br)=C1Br", "values": [
      {"measurement": "fractional inhibitory concentration index (FICI)", "setting": "[1]", "result": 0.19},
      {"measurement": "fractional inhibitory concentration index (FICI)", "setting": "[2]", "result": 0.5},
      {"measurement": "MIC", "setting": "[3]", "result": 128, "unit": "µg/mL"},
      {"measurement": "fractional inhibitory concentration index (FICI)", "setting": "[4]", "result": 0.19},
      {"measurement": "fractional inhibitory concentration index (FICI)", "setting": "[5]", "result": 0.5},
      {"measurement": "RFU", "setting": "[6]", "result": 1000},
      {"measurement": "MIC", "setting": "[7]", "result": 128, "unit": "µg/mL"},
      {"measurement": "fractional inhibitory concentration index (FICI)", "setting": "[8]", "result": 0.75},
      {"measurement": "MIC", "setting": "[9]", "result": 2, "unit": "µg/mL"},
      {"measurement": "fractional inhibitory concentration index (FICI)", "setting": "[10]", "result": 0.19},
      {"measurement": "fractional inhibitory concentration index (FICI)", "setting": "[11]", "result": 0.75},
      {"measurement": "inhibition", "setting": "[12]", "result": "Active"},
      {"measurement": "RFU", "setting": "[13]", "result": 1200},
      {"measurement": "MIC", "setting": "[14]", "result": 32, "unit": "µg/mL"},
      {"measurement": "fractional inhibitory concentration index (FICI)", "setting": "[15]", "result": 0.58},
      {"measurement": "MIC", "setting": "[16]", "result": 128, "unit": "µg/mL"},
      {"measurement": "MIC", "setting": "[17]", "result": 64, "unit": "µg/mL"},
      {"measurement": "MIC", "setting": "[18]", "result": 128, "unit": "µg/mL"},
      {"measurement": "fractional inhibitory concentration index (FICI)", "setting": "[19]", "result": 0.31},
      {"measurement": "MIC", "setting": "[20]", "result": 256, "unit": "µg/mL"},
      {"measurement": "MIC", "setting": "[21]", "result": 8, "unit": "µg/mL"},
      {"measurement": "fractional inhibitory concentration index (FICI)", "setting": "[22]", "result": "inactive"},
      {"measurement": "MIC", "setting": "[23]", "result": 128, "unit": "µg/mL"},
      {"measurement": "RFU", "setting": "[24]", "result": 1170},
      {"measurement": "RFU", "setting": "[25]", "result": -34}
    ]}
  ]
}
